# From PubChem BioAssay
# TbMetRS inhib = T. brucei MetRS inhibitors, primary screen, biochemical, luminescence; methionyl-tRNA synthetase (Trypanosoma brucei brucei); purified T. brucei MetRS, ATP depletion, Kinase-Glo luminescence; inhibition, % at 11.9 µM; hit rate 0.4% among 360,000;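 active means inhibition above a per-plate cutoff of the control wells' mean inhibition plus 3 SD, cut at about 5.5% in these data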;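 further: 0% = DMSO wells median and 100% = median of wells with control inhibitor compound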
#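 Assay system: T. brucei methionyl-tRNA synthetase, purified | Medium: HEPES buffer with MgCl2, KCl, DTT, spermine, BSA, pyrophosphatase | Compound: 11.9 µM single point | Incubation: 15 min enzyme-compound preincubation, 2 h reaction, 10 min detection, 25 °C | Measured by: Kinase-Glo luciferase luminescence reporting remaining unconsumed ATP | Measure: % inhibition normalized to control-well medians | Replication: Singlicate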
# PREPL inhibitor = PREPL enzyme inhibitors, primary screen, biochemical, fluorescence polarization | Prolyl endopeptidase-like (Homo sapiens), Q4J6C6 | recombinant PREPL, fluorescence polarization activity-based probe | inhibition, % at 5.96 µM | hit rate 0.68% among 320,000 | AID 2751, 2010; in the data active means inhibition above about 43%;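 further: 0% = enzyme with DMSO and 100% = wells lacking enzyme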
# CSN inh = inhibitors of CSN-mediated cullin deneddylation, primary screen, biochemical, fluorescence polarization, uHTS. Purified CSN, SCF-Nedd8-OG deneddylation. COP9 signalosome complex subunit 5 (Homo sapiens), Q92905. AID 651999, 2013. hit rate 0.38% among 360,000. inhibition, % at 12.5 µM;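 active means pattern-corrected inhibition above about 35%, with an unprinted fluorescence ratio check between 0.5 and 1.5, limit read from the data, passing the limit was not always enough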;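 further: 0% = enzyme with substrate and 100% = substrate without enzyme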
#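 Assay system: purified human Csn5 enzyme expressed in HEK293T cells; Input: 0.24 nM Csn5 enzyme, final concentration; Reagent: 10 nM SCFSkp2-Nedd8OG; Compound dosing: 12.5 µM single point; Times: reaction 90 min, room temperature; Technique: fluorescence polarization readout.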
# HNF4A DNA FP = change in binding of human HNF4A to DNA, primary screen, biochemical, fluorescence polarization, FITC-DNA; 1 h; hit rate 0.3% among 360,000; AID 1224865, 2016; activity change, % at 10 µM; in the data active means activity change above about 30%, passing the limit was not always enough
# Neddylation inh = inhibitors of cullin neddylation, primary screen, biochemical, TR-FRET, uHTS, NAE and Ubc12 | NEDD8-conjugating enzyme Ubc12 (Homo sapiens) + NEDD8-activating enzyme E1 regulatory … | hit rate 0.58% among 360,000 | inhibition, % at 25 µM; in the data active means inhibition above about 36%
# Rpn11 block = Rpn11 (PSMD14) deubiquitinase inhibitors, primary screen, biochemical, fluorescence polarization, uHTS | human 26S proteasome, Ub4-pepOG fluorescence polarization; 20S core pre-blocked with epoxomicin | hit rate 0.59% among 360,000 | inhibition, % at 20 µM;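 active means inhibition at 20 µM, scaled to each plate's controls, above about 33%, limit read from the data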
# Rpn11 confirm = Rpn11 (PSMD14) deubiquitinase inhibitors, confirmation, biochemical, fluorescence polarization, single concentration. hit rate 29% among 1,900. shares compounds with Rpn11 block. AID 602318, 2012. inhibition, % at 20 µM. purified human 26S proteasome, Ub4-pepOG fluorescence polarization; proteasome pretreated with epoxomicin
# MMP-2 counter = MMP-2 enzyme inhibition, confirmation, counter-screen for RPN11 inhibitor project, biochemical, fluorescence, single concentration; shares compounds with Rpn11 block; recombinant MMP-2, FRET peptide cleavage fluorescence; inhibition, % at 20 µM; hit rate 4% among 1,900; AID 602330, 2012;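 further: human MMP-2 activated beforehand with APMA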
# Thrombin FP = bovine thrombin protease inhibition, confirmation, counter-screen for Rpn11 inhibitor project, biochemical, fluorescence polarization, single concentration | AID 602333, 2012 | inhibition, % at 20 µM | bovine thrombin cleavage of Ub4-pepOG | hit rate 13% among 1,900 | shares compounds with Rpn11 block;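 active means mean inhibition at least 40% at 20 µM, or signal 3 deviations below plate average, so some actives read negative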;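 further: plate controls were thrombin with DMSO for no effect and buffer wells lacking thrombin for full effect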
# Target sequence (P00735 whole entry, looked up): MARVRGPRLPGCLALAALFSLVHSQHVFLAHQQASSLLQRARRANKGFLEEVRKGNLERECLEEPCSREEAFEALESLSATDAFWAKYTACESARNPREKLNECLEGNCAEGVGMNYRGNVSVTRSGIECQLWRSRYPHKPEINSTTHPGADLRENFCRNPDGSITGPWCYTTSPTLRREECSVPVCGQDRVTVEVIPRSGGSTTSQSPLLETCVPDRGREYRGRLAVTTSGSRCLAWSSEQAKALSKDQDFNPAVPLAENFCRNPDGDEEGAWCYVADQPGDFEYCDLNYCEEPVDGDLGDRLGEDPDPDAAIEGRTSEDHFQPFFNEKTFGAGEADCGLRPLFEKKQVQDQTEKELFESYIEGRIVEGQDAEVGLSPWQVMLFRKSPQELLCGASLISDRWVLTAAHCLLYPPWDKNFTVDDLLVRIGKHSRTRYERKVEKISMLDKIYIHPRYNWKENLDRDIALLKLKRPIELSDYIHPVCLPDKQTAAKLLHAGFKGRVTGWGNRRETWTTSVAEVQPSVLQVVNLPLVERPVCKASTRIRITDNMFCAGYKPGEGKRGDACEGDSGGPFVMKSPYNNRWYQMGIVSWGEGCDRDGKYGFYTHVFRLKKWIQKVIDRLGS
# * hit, by the source's call; x = not tested or not shown. A selection: hits, their analogues and other compounds. The true share with any hit is near 2.4%. Unless noted, no stated cut-off is given here; in the data, active means inhibition above about 40%; inactive means the rest.
SMILES,TbMetRS inhib,PREPL inhibitor,CSN inh,HNF4A DNA FP,Neddylation inh,Rpn11 block,Rpn11 confirm,MMP-2 counter,Thrombin FP
COC(=O)c1ccc(Nc2cc(C)nc3ccc(C)cc23)cc1,0,3,2,0,-3,1,x,x,x
COc1cc(C23CCCN(CCC(C(C)(C)C)C2)C32OCCO2)cc(OC)c1OC (stereo unspecified),0,x,-9,2,3,x,x,x,x
O=C(CNC(=O)c1cccs1)c1ccc(Br)cc1,0,4,-1,-27,-14,12,x,x,x
CC(C)NC(=O)Nc1ccc2c(c1)CC(=O)N([C@@H](C)CO)C[C@H](C)[C@@H](CN(C)C(=O)NC1CCCCC1)O2,-1,7,0,0,7,3,x,x,x
N#C/C(=C\c1ccc(O)c(O)c1)C(=O)N1CCc2ccccc21,0,17,14,2,-26,65*,70*,15,15
O=C(NNC1=Nc2cccc3cccc1c23)c1ccccc1Br,2,17,-1,3,15,53*,1,-21,4
CN(C)C(=O)CCc1ccc2c3c([nH]c2c1)[C@]1(CCC2CCCC2)[C@@H](C(=O)N2CCOCC2)C[C@H](CC(=O)NCCc2ccccn2)C(=O)N1CC3,0,x,-3,5,5,-3,x,x,x
COc1ccc(C(O)c2nc(-c3cncnc3)cs2)cc1 (stereo unspecified),0,x,-3,0,-1,0,x,x,x
COc1cc(/C=N/NC(=O)c2cncc(Br)c2)cc([N+](=O)[O-])c1O,0,12,10,11,-47,68*,18,28,7
Cc1ccccc1NC(=O)c1ccc(C)c(S(=O)(=O)Nc2ccccn2)c1,-1,30,-4,-3,25,-4,x,x,x
NCCC(=O)NC[C@H]1O[C@@H](n2cnc3c(N)ncnc32)[C@H](O)[C@@H]1O,0,x,4,2,-5,-8,x,x,x
COc1ccc(C=C2SC(=S)N(CCCC(=O)Nc3ccc(C(=O)O)c(O)c3)C2=O)cc1OC,2,x,9,23,-32,45*,97*,-30,79*
CC1N(C(=O)N2CCOCC2)CCN1S(=O)(=O)c1cccc(C(F)(F)F)c1 (stereo unspecified),0,3,0,1,1,-6,x,x,x
FC(F)(F)c1ccc2c(c1)n(Cc1ccccc1)c1[n+]2CCCCC1,-1,18,7,11,1,54*,-11,3,-21
CN(C)c1ccc(CNc2ccc3c(c2)ncn3C)cc1,x,32,x,x,x,x,x,x,x
Cc1ccc(-c2ccc(S(=O)(=O)N3CCCC3)cc2)cc1,0,-6,7,-2,2,0,x,x,x
O=C(COc1ccc(F)cc1)NCC1(N2CCCCC2)CCCCC1,-1,x,2,4,13,2,x,x,x
O=c1cc(-c2cccc(F)c2)oc2ccccc12,0,x,3,-5,-4,41*,-19,5,-14
CC(C)(C)C1CCNC(=O)CC1 (stereo unspecified),0,x,0,0,0,2,x,x,x
O=C1N/C(=N/NC(=O)c2cccc3ccccc23)S/C1=C\c1ccccc1OCc1ccccc1,0,x,6,-11,x,45*,20,21,13
O=C(NN1C(=O)/C(=C/C=C/c2ccccc2)SC1=S)c1ccncc1,-1,-4,20,79*,0,71*,-3,2,19
COc1cc(C=C(c2nc3ccccc3s2)c2nc3ccccc3s2)ccc1O,0,16,14,-3,-19,61*,5,-28,4
Cc1cc(C)n2nc(N)c(N=Nc3ccc4c(c3)OCO4)c2n1,-1,-2,11,5,3,44*,37,-63,36
CCCCCNC(=O)C(c1ccc(-c2ccccc2)cc1)n1c(=O)c(-c2ccccc2)nc2ccccc21 (stereo unspecified),0,x,-2,2,-53,x,x,x,x
COc1cc(N2N=C(c3ccccc3)CC2c2ccccc2)c(C=O)cc1C=O (stereo unspecified),-2,9,-2,-4,39,2,x,x,x
SMILES,TbMetRS inhib,PREPL inhibitor,CSN inh,HNF4A DNA FP,Neddylation inh,Rpn11 block,Rpn11 confirm,MMP-2 counter,Thrombin FP
COc1ccccc1Cc1c(-c2cccc(Cl)c2)nc2ccc(Br)cn12,-1,x,15,35,-17,61*,50*,0,36
CN1C(=O)CC(c2cn(Cc3ccccc3)c3ccccc23)C1=O (stereo unspecified),0,34,2,18,3,54*,21,-28,23
O=C(N/N=C/c1ccncc1)c1ccc(NC(=O)c2ccc(Cl)cc2)cc1,1,23,12,6,-11,45*,17,-6,2
COc1ccc(NC(=O)C[C@H]2C(=O)N(c3ccccc3)C[C@@H]2CSC)cc1,1,x,-1,2,6,-2,x,x,x
COc1ccc(N2CCN(C(=O)Cc3ccc(S(=O)(=O)N4CCOCC4)s3)CC2)cc1,-1,6,6,6,0,48*,12,33,2
NC(=O)CC(NC(=O)Cc1cccc2ccccc12)c1ccc(NC2CCN(Cc3ccccc3)CC2)c([N+](=O)[O-])c1 (stereo unspecified),0,2,19,8,-26,42*,24,-38,11
COc1ccccc1NC(=O)CCC(=O)c1ccc(-c2ccccc2)cc1,-1,12,5,34,-28,59*,6,4,-1
